Rows were chosen to be rich in hits. Some 2.6% of all compounds tested hit in one or more screens of this group.
DENV2 CPE rescue: inhibitors of DENV2 cytopathic effect, primary screen, cell-based, plate reader, single concentration | DENV2-infected cells, cytopathic effect rescue | CPE inhibition, % at 9.99 µM | hit rate 1.7% among 350,000; in the data active = CPE inhibition above about 20%, passing the limit was not always enough; tested in BHK-21 cells
E-selectin induc: E-selectin induction in HUVECs, primary screen, imaging, HUVEC, immunofluorescence imaging, single point. normalized: neutral wells 0, TNF-alpha wells 100. activation, % at 7.58 µM. hit rate 0.37% among 260,000;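 active = mean E-selectin-positive cell signal at least 10% of the positive control, reached in at least 60% of replicates, without over 20% cell loss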
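Test system – human umbilical vein endothelial cells (HUVEC), E-selectin induction · Input – 3,000 HUVEC seeded per well · Buffer or medium – EGM-2, gelatin · Compound dosing – single-point compound dose · Detection – immunofluorescence imaging · Measure – percent E-selectin-positive cells · Controls – TNF-alpha high, DMSO low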
miR-122 sensor: miR-122 Renilla sensor signal increase in Huh7, primary screen, miR-122 inhibitor project, cell-based, single point, plate reader; Huh7 miR-122 Renilla luciferase sensor, 48 h; neutral wells = 0, positive control = 100; activation (reporter increase), % at 12.5 µM; hit rate 0.3% among 340,000; AID 602342, 2012;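 active = mean replicate activation score at least 90 and every replicate individually at or above 90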;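 also: higher luciferase means less miR-122 activity so hits act as miR-122 inhibitors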
GSIS activator: GLuc luminescence reporter in INS-1E cells, primary screen for activators of glucose-dependent secretion of insulin; hit rate 0.61% among 370,000; activation, % at 16.6 µM; INS-1E GLuc reporter insulin secretion, 2-3 h;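 active = lowest replicate activation of at least 40%, so every replicate reaches that level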
ERAP1 inh: human ERAP1 aminopeptidase inhibitors, primary screen, biochemical, single point, plate reader. Endoplasmic reticulum aminopeptidase 1 (Homo sapiens), Q9NZ08. recombinant ERAP1, Leu-AMC fluorescence, 60 min. inhibition, % at 10.7 µM. hit rate 0.15% among 340,000. AID 652197, 2013;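 active = mean replicate inhibition of at least 30%, or all replicates individually reaching that 30% level; inactive = mean below 30% and not every replicate reaching it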
Target sequence (Q9NZ08 whole entry, looked up): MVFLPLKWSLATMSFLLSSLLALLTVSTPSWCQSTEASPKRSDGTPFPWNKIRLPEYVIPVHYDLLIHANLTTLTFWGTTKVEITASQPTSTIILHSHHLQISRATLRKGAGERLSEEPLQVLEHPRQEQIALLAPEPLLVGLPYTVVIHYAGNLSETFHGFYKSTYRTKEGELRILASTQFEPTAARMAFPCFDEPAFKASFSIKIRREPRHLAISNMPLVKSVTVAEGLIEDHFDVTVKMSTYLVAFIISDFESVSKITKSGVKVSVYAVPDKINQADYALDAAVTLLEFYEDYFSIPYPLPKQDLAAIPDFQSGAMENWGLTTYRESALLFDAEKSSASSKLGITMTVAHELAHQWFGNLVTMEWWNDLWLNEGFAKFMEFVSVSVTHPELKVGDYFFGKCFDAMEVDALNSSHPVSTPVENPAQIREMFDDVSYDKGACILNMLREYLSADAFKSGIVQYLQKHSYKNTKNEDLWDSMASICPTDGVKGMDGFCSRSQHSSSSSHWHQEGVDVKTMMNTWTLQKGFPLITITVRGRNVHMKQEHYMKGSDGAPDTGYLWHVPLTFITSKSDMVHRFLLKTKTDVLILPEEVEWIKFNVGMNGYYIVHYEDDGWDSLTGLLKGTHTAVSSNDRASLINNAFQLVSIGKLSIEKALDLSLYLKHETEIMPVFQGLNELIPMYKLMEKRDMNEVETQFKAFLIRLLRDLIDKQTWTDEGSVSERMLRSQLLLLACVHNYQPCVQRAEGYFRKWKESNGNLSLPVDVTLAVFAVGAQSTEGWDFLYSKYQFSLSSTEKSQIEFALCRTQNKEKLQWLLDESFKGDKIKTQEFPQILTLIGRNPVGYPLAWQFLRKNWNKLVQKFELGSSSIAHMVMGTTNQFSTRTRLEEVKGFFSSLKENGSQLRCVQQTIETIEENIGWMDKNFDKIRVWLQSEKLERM
CFTR F508del cor: F508del CFTR correction, initial screen, CFBE line, single point; activity (quench increase), % at 7.58 µM; hit rate 0.36% among 350,000; AID 720511, 2013; CFBE cells, YFP halide quenching; stimulated with forskolin plus potentiator P3; % fluorescence drop versus neutral controls;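 active = mean added fluorescence quench of at least 8% versus neutral control, with both replicates also reaching 8%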;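 also: cells transiently co-express mutant CFTR-F508del with the halide-sensitive YFP; corrector assay measuring rescue of mutant channel to the surface after 24 h compound exposure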
Large screens that a line does not name were inactive; ! = not confirmed by another sample.

C[C@@H]1CN([C@@H](C)CO)C(=O)Cc2cc(NC(=O)c3ccncc3)ccc2O[C@H]1CN(C)Cc1ccc(C(=O)Nc2ccccc2N)cc1	DENV2 CPE rescue 72.0
Cc1ccc(S(=O)(=O)SCCCSS(=O)(=O)c2ccc(C)cc2)cc1	GSIS activator 188.9
COc1ccc(C(=O)Nc2nnc(-c3cccs3)s2)cc1	GSIS activator 72 (no result: DENV2 CPE rescue, E-selectin induc, ERAP1 inh, CFTR F508del cor)
N#Cc1c(-c2ccco2)cc(C2CC2)nc1N	GSIS activator 71 (no result: DENV2 CPE rescue, E-selectin induc, miR-122 sensor, ERAP1 inh, CFTR F508del cor)
C[C@H](CO)N1C[C@H](C)[C@H](CN(C)Cc2ccncc2)Oc2ccc(NC(=O)Cn3cnnn3)cc2CC1=O	DENV2 CPE rescue 23
Cc1cccc(CS(=O)(=O)c2ncc(Cl)c(C(=O)Nc3c(C)cccc3C)n2)c1	GSIS activator 80 (no result: miR-122 sensor)
C[N+](C)(C)CCCNC(=O)c1ccc(/C=N/O)nc1	ERAP1 inh 109 (no result: E-selectin induc, miR-122 sensor)
C/C=C\C(=O)Nc1cccc(C2=NOC3(C2)C[C@@H](C(N)=O)N(C(=O)c2ccc(OC)cc2)C3)c1 (stereo partly specified)	DENV2 CPE rescue 22 (no result: miR-122 sensor)
CCOC(=O)C1(C)CCCCN1C(=O)c1ccc(F)c(C)c1 (stereo unspecified)	none
Fc1ccc(-c2ccc(C3[C@@H]4CN(Cc5cccc(F)c5)C[C@H]3N4)cc2)cc1 (stereo partly specified)	GSIS activator 376.2! (no result: miR-122 sensor)
Cc1cccc(C)c1NC(=O)c1nc(S(=O)(=O)Cc2ccccc2)ncc1Cl	none (no result: E-selectin induc, miR-122 sensor)
O=C(C1CCCC1)N1CC[C@@H]2[C@@H](CO)Nc3ccc(Br)cc3[C@@H]21	none (no result: miR-122 sensor)
CO[C@@H]1CN(C)C(=O)c2cc(NC(C)=O)ccc2OC[C@H](C)N(C(=O)C2CCCCC2)C[C@@H]1C	none (no result: miR-122 sensor)
Cc1noc(C)c1NC(=O)Nc1ccc2c(c1)CC(=O)N([C@H](C)CO)C[C@H](C)[C@@H](CN(C)C(=O)Nc1ccccc1)O2	none
C[C@@H]1CN([C@H](C)CO)C(=O)c2cc(Br)cnc2O[C@H]1CN(C)C(=O)C1CC1	none (no result: DENV2 CPE rescue, ERAP1 inh)
Cn1c(SCC(=O)NC2CCCc3ccccc32)nnc1C1CC1 (stereo unspecified)	GSIS activator 81.7
Cc1noc(C)c1NC(=O)Nc1ccc2c(c1)C(=O)N([C@H](C)CO)C[C@@H](C)[C@@H](CN(C)S(=O)(=O)c1ccccc1)O2	none (no result: DENV2 CPE rescue, ERAP1 inh)
O=C(CCC(=O)N1CCOCC1)Nc1ccc(Cl)c(Cl)c1	E-selectin induc 85.2
C[C@@H]1CN([C@H](C)CO)C(=O)c2cccc(NC(=O)C3CC3)c2O[C@H]1CN(C)Cc1ccc(C(=O)O)cc1	none (no result: DENV2 CPE rescue)
Cc1cccc(C)c1NC(=O)C1C(c2ccc3c(c2)OCO3)=Nc2ccccc2N1C(=O)c1cccc(C(F)(F)F)c1 (stereo unspecified)	none (no result: miR-122 sensor)
CC1CCC(CN2CCN=C2Nc2ccccc2)CC1 (stereo unspecified)	DENV2 CPE rescue 40
C[C@H](CO)N1C[C@H](C)[C@H](CN(C)S(C)(=O)=O)OCCCC[C@H](C)Oc2ccc(NC(=O)Nc3ccc(F)cc3)cc2C1=O	none (no result: ERAP1 inh)
C[C@@H]1CCCCO[C@H](CN(C)S(=O)(=O)c2cn(C)cn2)[C@@H](C)CN([C@@H](C)CO)C(=O)c2cc(NC(=O)Nc3ccccc3)ccc2O1	none (no result: DENV2 CPE rescue, miR-122 sensor, ERAP1 inh, CFTR F508del cor)
CNC(=O)C[C@H]1CC[C@@H]2[C@H](COC[C@@H](O)CN2C(=O)Nc2cccc(OC)c2)O1	none

High-throughput results from PubChem BioAssay.
